{"source": "the RNAGym collection of RNA variant scans (doi:10.1126/science.aae0568)", "parents": {"B1": {"name": "tRNA (parent)", "chain": "GUUCCGUUGGCGUAAUGGUAACGCGUCUCCCUCCUAAGGAGAAGACUGCGGGUUCGAGUCCCGUACGGAACG"}}, "note": "Variants at the floor of the assay were thinned out."}
{"variants_of": "B1", "experiment": "yeast fitness relative to wild type (ratio to wild type); higher = fitter; tRNA-Arg(CCU), competitive growth, 37 C, YPD", "how_it_was_run": "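Variants of the tRNA-Arg(CCU) gene, chemically synthesised with a 3% per-site mutation rate at 69 sites, were placed at the native genomic locus in Saccharomyces cerevisiae. The pooled strains were competed in YPD at 37°C for 24 hours in six parallel replicates. Gene amplicons from the start population and from each end population were read by 100-nucleotide paired-end sequencing. Darwinian fitness relative to wild type came from changes in genotype frequencies; genotypes needed ≥ 100 starting reads, and estimates < 0.5 were set to 0.5.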"}
{"variant": "GUUCCGUUGGGGUAGUGGUAACGCGUCUCCCUGCUAGGGAGAAGACUGCGGGUUCGAGUCCCGUACGGAACG", "yeast fitness": "≤ 0.5"}
{"variant": "GUUCAGUUGGUGUAAUGGUAACGCGUCUCCCUCCUAAGGAGAAGAUUGCCGGUUCGAGUCCCGUACGGAACG", "yeast fitness": 0.709}
{"variant": "GUUCAGUUGGCGUAAUGGUAACGCGUCUCCCUCGUAGGGAGAAGACUGCGGGUUCGAGUCCCGUACGGAACG", "yeast fitness": "≤ 0.5"}
{"variant": "GUUCCGUUGGCCUAAUGGUAACGUGUCUCCCUCCUAAGGAGAAGACUGCGGGUUUGAGUCCCGUACGGAACG", "yeast fitness": 0.564}
{"variant": "GUUCCGUUGCCGUAAUGGUAACGCGUCUCCAUCCUAAGGAGAAGACUGCGGGUUCGAGUCCCGUCCGGCACG", "yeast fitness": "≤ 0.5"}
{"variant": "GUUCCGGUGGCGUAAUGGUAACGCGUCUCCCCCCUAAGGAGAAGACUGCGGGUUCGAGUCCCGUGCGGAACG", "yeast fitness": 0.795}
{"variant": "GCUCCGUUGGCGUAAUGGUAACGCGUCUCCGUCCUAAGGAGAAGACUGCGGGUUCGAAUCCCGUACGGAACG", "yeast fitness": "≤ 0.5"}
{"variant": "GUUCCGUUGGCGUAAUGGUAAAGCAUUUCCCUCCUAAGGAGACAACUGCGGGUUCGAGUCCCGUACGGAACG", "yeast fitness": "≤ 0.5"}
{"variant": "GUUCCGUUGGUGUAAUGGUAACGGGUCUCCCUCCUAAGGAGAAGACUGCGGGUUCGAGUCCCGUACGGAACG", "yeast fitness": 0.614}
{"variant": "GUUCCGUUGGCGAAAUGGUAACGCGUCUCCCUCCUAAGGAGAAGACUGCGGGUUCGAGUCCCGUACGAAACG", "yeast fitness": 0.864}
{"variant": "GUUCCGUUGGCGUUAUGGUAACGCGUCUGCCUCCUAAGGAGAAGACUGCGGGUUCGAGUCCUGUACGGAACG", "yeast fitness": "≤ 0.5"}
{"variant": "GUUCCGUUGGAGUAAUGGUAACGCGUCUCCCUCCUAAGGAGAAGACUGCGAGAUCGAGUCCCGUACGGAACG", "yeast fitness": "≤ 0.5"}
{"variant": "GUUUCGUUGGCGUAAUGGUAACGCGUCCCACUCCUAAGGAGAAGACUGCGGGUUCGAGUCCCGUACGGAACG", "yeast fitness": 0.755}
{"variant": "GUUCCGUUGGCGUAGUGGUAACGCGUCUCCCUCCUAAGCCGAAGACUGCGGGUUCGAGUCCCGUACGGAACG", "yeast fitness": 0.622}
{"variant": "GUUCCGUUGGCGUCAUGGUAACGCGUCUCCCUCCUAAGGGGAAGACUGCGGGUUCGAGUCCGGUACGAAACG", "yeast fitness": "≤ 0.5"}
{"variant": "GUUCCGUUGGCGUAAUGGUAGCGCGUCUCCUUCCUAGGGAGAAGACUGCGGGUUCGAGUCCGGUACGGAACG", "yeast fitness": "≤ 0.5"}
{"variant": "GUUCCGUUGGCGUAAUGGUAACGUGUCUCUGUCCUAAGGAGAAGACUGCGGGUUCGAGUCCCGUACGGAACG", "yeast fitness": 0.623}
{"variant": "GUUCCGUUGGCGGAAUGGUAACGCGUCUCCCUCCUAAGGAGAAGACUGCGGGUUCGAGUCCCGUAUGGAACG", "yeast fitness": 0.818}
{"variant": "GUUCCGUUGGCGUAGUGGUAACGCGUCUCCCUCCUUAGGAGAAGACUGCGGGUUCGAGUCUCGUUCGGAACG", "yeast fitness": "≤ 0.5"}
{"variant": "GUACCGUUGGCGUAAUGGUAACGCGUCUCCAUCAUACGGAGAAGACUGCGGGUUCGAGUCCCGUACGCAACG", "yeast fitness": "≤ 0.5"}
{"variant": "GUUGCGUUGGCGUUAUGGUAACGCGUCUCCCUCCUAAGGAGAAGACUGCGGGUUCGAGUCCCGUACGGAACG", "yeast fitness": 0.78}
{"variant": "GUCCCGAUCGCGUAAUCGUAACGCGUCUCCCUCCUAAGGAGAAGACUACGGGUUCGAGUCCCGUACGGUACG", "yeast fitness": "≤ 0.5"}
{"variant": "GUUCCGUUGGCGGAAUGGUUACGCGUCUCCCUCCUAAGGAGAAGACUGCGGGUUCGAGACCCGUACGGAACG", "yeast fitness": "≤ 0.5"}
{"variant": "GUUACGUUGGCGAAAUGGUAGCGCGUCUCCCUCCUAAGGAGAAGACUGCGGGUUCGACUCCCGUACGAAACG", "yeast fitness": 0.607}
{"variant": "GUUCCGUUGGCGUAAUGGUAACGCGUCAUCCUCCUAAGGAGAAGCCUGCGGGUUCGAGUCCCGUACGGAACG", "yeast fitness": 0.522}
{"variant": "GUUCCGUUGGCGUAAUGGUAACGCGUCUCCCUGCUAAGGGGAGAACUGCGGGUUCGAGUCCCGUACGGAACG", "yeast fitness": "≤ 0.5"}
{"variant": "GUUCCGUUGGCGUAAUGGUGACGCGUCUCCGUCCUAAGGAGAAGACUGCGGGUUCGAGUCCCGUACGGAACG", "yeast fitness": 0.966}
{"variant": "GUUCCGUGGGCGUAAUGGUAACGCGUCUCCCGCCUAAAGAGAAGACUGCGGGUUCCAGUCCCGUACGGAACG", "yeast fitness": "≤ 0.5"}
{"variant": "GUUCUGUUGGCGUAAUGGUAGCGCGUUUCCCUCCUAAGGAGAAGACUGCGGGUUCGAGUCCCGUACGGUACG", "yeast fitness": "≤ 0.5"}
{"variant": "GUUCCGUUGGCGUAAUGGUUACGCGUCUCCCUCCUAAGGAGAAGACUGCGGGUUCGAGUCCCGCACGGCACG", "yeast fitness": 0.657}
{"variant": "GAUCCGUUGGCGUAAUGGUGACGCGUCUCCCUCAUAAGGAGAAGACUGUGGGUUCGAGUCCCGUACGGAACG", "yeast fitness": "≤ 0.5"}
{"variant": "GUUCCGUUGGCGCAAUGGUAACGCGUCUCCCUCGUAAGGAGAAGAUUGCGGGUUCGUGUGCCGUCCGGAACG", "yeast fitness": "≤ 0.5"}
{"variant": "GUUCCGUUGGCGUAAUGGUAACGCGUCUGCCUUCUAAGGAGAAGUCUGCGGGUUCAAGCCCCGUCCGGAGCG", "yeast fitness": "≤ 0.5"}
{"variant": "GUUCCGUUGGCGUAAUGGUAACGCGUCUCGCUCCUAAGGAGAACACUGCGCGUUCGAGUCCCGUACGGAACG", "yeast fitness": 0.549}
{"variant": "GUUCCGUUGGCCUCGUGGUAACGCGUCUCCCUCCUACGGAGAAGACUGCGGGUUCGAGUCCCGUACGGAACG", "yeast fitness": 0.606}
{"variant": "GUUCCGUUGGUGUGAUGGUAACGGGUUUCCCUCCUGAGGAACAGACUGCGGGUUCGAGUCCCGUACGGAACG", "yeast fitness": "≤ 0.5"}
{"variant": "GUUUCGUUGGCGUAAUGGUAACGUGUCUCCCUCCUAAGGAGAAGACUGCGGGUUCGAGUCCCGUACGGCACG", "yeast fitness": 0.677}
{"variant": "GUUCCGUUGGCGUAAUGGUAACGCGUCUCCCUCCUAAGGAGAAGACUGCGCGUUCGAGUCCGGUACGAAACG", "yeast fitness": 0.715}
